Compound activity (PubChem)
GASC1 inh = inhibitors of GASC-1 (KDM4C) histone demethylase, primary screen, biochemical, single concentration HTS | Lysine-specific demethylase 4C (Homo sapiens), Q9H3R0 | GST-KDM4C 2-372, H3K9me3 peptide, LANCE TR-FRET | inhibition, % at 12.5 µM | 0.15% of 96,000 active | AID 720574, 2013;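 active means mean replicate inhibition above about 25%, with at least 55% of replicates also reaching it, limit read from the data, passing the limit was not always enough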
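Compound: one test concentration per compound; Material: GST-GASC-1 enzyme fragment 2-372; Amount: GASC-1 enzyme at 10 nM final in reaction; Also added: H3K9me3 peptide substrate, Fe(II), 2-oxoglutarate; Technique: LANCE TR-FRET; Times: 30 min demethylation and 1 h detection at room temperature.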
IDH1 mut inh = inhibitors of IDH1 R132H reductase, primary screen, biochemical, plate reader, single point; Isocitrate dehydrogenase [NADP] cytoplasmic (Homo sapiens), O75874; diaphorase/resazurin fluorescence, 60 min; inhibition, % at 10 µM; 0.18% of 70,000 active; in the data active means inhibition above about 34%
Target sequence (O75874 whole entry R132H): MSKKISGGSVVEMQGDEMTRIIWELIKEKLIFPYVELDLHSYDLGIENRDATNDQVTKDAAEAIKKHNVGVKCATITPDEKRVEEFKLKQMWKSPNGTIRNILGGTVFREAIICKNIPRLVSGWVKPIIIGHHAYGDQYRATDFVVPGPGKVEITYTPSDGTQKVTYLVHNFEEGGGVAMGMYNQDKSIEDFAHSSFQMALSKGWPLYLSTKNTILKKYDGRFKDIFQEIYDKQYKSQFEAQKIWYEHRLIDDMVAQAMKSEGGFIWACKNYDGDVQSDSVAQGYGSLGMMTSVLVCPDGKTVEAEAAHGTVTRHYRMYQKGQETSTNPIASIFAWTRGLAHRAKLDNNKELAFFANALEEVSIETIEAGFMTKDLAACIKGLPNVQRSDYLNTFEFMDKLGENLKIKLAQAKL
Hits are given with their value; ! = a repeat was not active. Shown are actives, neighbours in structure and some others; about 0.22% of the full set was active somewhere.

What do the screens show for `C[C@H](CO)N1C[C@H](C)[C@@H](CN(C)C(=O)C2CCOCC2)Oc2ncc(Br)cc2C1=O`?
GASC1 inh: inactive; IDH1 mut inh: inactive

How did Cc1cc(C)nc(NS(=O)(=O)c2ccc(Nc3nc(-c4ccc(O)cc4)cs3)cc2)n1 do in these assays?
IDH1 mut inh: inactive

How did N[C@H]1CC[C@H](CCn2cc(C3CC3)nn2)O[C@@H]1CO do in these assays?
GASC1 inh: 31

What do the screens show for `N#Cc1cccc(-c2ccc([C@@H]3[C@@H]4CN(S(=O)(=O)c5ccc(-c6ccccc6)cc5)C[C@H]3N4)cc2)c1`?
GASC1 inh: inactive

How did Cc1ccccc1-c1ccc2c(c1)O[C@H](CN(C)Cc1ccncc1)[C@H](C)CN([C@H](C)CO)S2(=O)=O do in these assays?
GASC1 inh: inactive; IDH1 mut inh: inactive

Results for C[C@@H]1CN([C@@H](C)CO)C(=O)c2cc(-c3ccc(C#N)cc3)cnc2O[C@@H]1CN(C)C(=O)Nc1ccccc1 ?
GASC1 inh: 33; IDH1 mut inh: inactive

What do the screens show for `O=C(NCCCn1ccnc1)c1cc(-c2ccc(Br)cc2)nc2ccccc12`?
IDH1 mut inh: 42

Results for CN(C)Cc1cn(CC[C@H]2CC[C@@H](N)[C@H](CO)O2)nn1 ?
GASC1 inh: inconclusive; IDH1 mut inh: inactive

How did C[C@@H]1CN([C@H](C)CO)C(=O)c2cc(Br)cnc2O[C@@H]1CN(C)C(=O)c1ccccn1 do in these assays?
GASC1 inh: inactive; IDH1 mut inh: inactive

Results for COC(=O)CSc1nc(-c2ccc(F)cc2)[nH]c1-c1ccc(C)cc1 ?
IDH1 mut inh: inactive

How did Cc1cc(NS(=O)(=O)c2ccc(Nc3nc(-c4ccc(O)cc4)cs3)cc2)no1 do in these assays?
IDH1 mut inh: 59.7

How did O=C(CCCn1cc([N+](=O)[O-])cn1)Nc1cccc(C(F)(F)F)c1 do in these assays?
IDH1 mut inh: inactive

How did COc1cc([C@H]2OC[C@H]3[C@@H]2CO[C@@H]3c2ccc(OC)c(OC)c2)ccc1O do in these assays?
IDH1 mut inh: inactive

How did C[C@H](CO)N1C[C@H](C)[C@@H](CN(C)Cc2ccncc2)Oc2cc(C3=CCCC3)ccc2S1(=O)=O do in these assays?
GASC1 inh: inactive; IDH1 mut inh: 47.5

Results for COc1ccc(NC(=O)c2ccco2)cc1NC(=O)COc1cc(C)c(Cl)c(C)c1 ?
IDH1 mut inh: inactive

Results for C[C@H]1CN([C@@H](C)CO)S(=O)(=O)c2ccc(-c3ccccc3)cc2O[C@@H]1CN(C)Cc1cccnc1 ?
GASC1 inh: inactive

What do the screens show for `CN(C)CCCC[C@@H]1NC(=O)[C@H]2C[C@@H](C(=O)NCc3ccc(F)cc3)[C@@H](c3ccc(O)cc3)N2C1=O`?
IDH1 mut inh: 42

Results for C[C@H](CO)N1C[C@H](C)[C@@H](CN(C)C(=O)c2ccccn2)Oc2ncc(Br)cc2C1=O ?
GASC1 inh: 26; IDH1 mut inh: inactive

How did COc1cc(/C=C/CO[C@@H]2O[C@H](CO)[C@@H](O)[C@H](O)[C@H]2O)ccc1O do in these assays?
IDH1 mut inh: inactive

Results for CC(C)c1cn(CC[C@@H]2CC[C@H](N)[C@@H](CO)O2)nn1 ?
GASC1 inh: 38; IDH1 mut inh: inactive

What do the screens show for `COC(=O)c1ccccc1NC(=O)CN(c1cc(Cl)c(Cl)cc1Cl)S(C)(=O)=O`?
IDH1 mut inh: inactive

What do the screens show for `C[C@@H]1CN([C@@H](C)CO)S(=O)(=O)c2ccc(C3=CCCC3)cc2O[C@H]1CN(C)Cc1cccnc1`?
GASC1 inh: inactive; IDH1 mut inh: 76.8

What do the screens show for `O=C(NCC[C@H]1CC[C@H](NS(=O)(=O)c2cccc(F)c2)[C@H](CO)O1)C1CCCC1`?
GASC1 inh: inactive; IDH1 mut inh: inactive

What do the screens show for `O=C(Cc1ccncc1)NCC[C@H]1CC[C@H](NC(=O)C2CCCC2)[C@H](CO)O1`?
GASC1 inh: 57.5; IDH1 mut inh: 70.9

What do the screens show for `O=C(CSC1CC(=O)N(c2ccc(Br)cc2)C1=O)Nc1ccc(Cl)c(Cl)c1` (configuration not stated)?
IDH1 mut inh: inactive

Results for O=C(CN1CCOCC1)N[C@H]1CC[C@H](CCNC(=O)C2CCC2)O[C@H]1CO ?
GASC1 inh: 85.4; IDH1 mut inh: 73.3

Results for COC(=O)c1cccc(OC(C)C(=O)O)c1 (configuration not stated) ?
IDH1 mut inh: inactive

Results for C[C@@H]1CN([C@@H](C)CO)C(=O)c2cc(Br)cnc2O[C@@H]1CN(C)C(=O)C1CCOCC1 ?
GASC1 inh: 39; IDH1 mut inh: inactive

Results for Cc1cccc(NC(=O)c2ccc(OC(C)C(=O)Nc3ccc(Br)cc3)cc2)c1C (configuration not stated) ?
IDH1 mut inh: inactive
